Laboratory results from ChEMBL document CHEMBL4406803, “A- and D-Ring Structural Modifications of an Androsterone Derivative Inhibiting 17β-Hydroxysteroid Dehydrogenase Type 3: Chemical Synthesis and Structure-Activity Relationships” (J Med Chem, 2019).

Key:
[1] = biological target: T1, 17-beta-hydroxysteroid dehydrogenase type 3 (Homo sapiens) (UniProt P37058); experiment: Inhibition of 17beta-HSD3 (unknown origin) expressed in human LNCAP cells assessed as reduction in [14C]-testosterone formation from [14C]-4-androstene-3,17-dione at 0.1 uM measured after 1 hr relative to control; format: cell-based
T1 sequence (whole entry): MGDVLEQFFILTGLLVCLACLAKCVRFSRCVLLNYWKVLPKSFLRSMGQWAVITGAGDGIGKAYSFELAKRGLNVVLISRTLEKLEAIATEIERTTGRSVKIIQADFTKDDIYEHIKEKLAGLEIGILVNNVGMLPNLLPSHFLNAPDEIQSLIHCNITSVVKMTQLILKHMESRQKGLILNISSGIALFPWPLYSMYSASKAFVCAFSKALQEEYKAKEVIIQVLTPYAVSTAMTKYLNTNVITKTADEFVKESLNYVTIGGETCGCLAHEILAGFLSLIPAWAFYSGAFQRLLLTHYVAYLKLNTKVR
In short: (§1)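 LNCaP cells stably transfected with 17β-HSD3 were plated at 10,000 per well in hygromycin-free medium and grown 2 days. They were then given 15 nM [14C]-4-androstenedione plus inhibitor at 0.1, 0.5 or 1.0 µM (0.05% DMSO final) for 1 h. Steroids were ether-extracted, separated by TLC and quantified by radioimaging. Results are % inhibition of conversion to T.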

[2] = biological target: T1, 17-beta-hydroxysteroid dehydrogenase type 3 (Homo sapiens); experiment: Inhibition of 17beta-HSD3 (unknown origin) expressed in human LNCAP cells assessed as reduction in [14C]-testosterone formation from [14C]-4-androstene-3,17-dione at 0.5 uM measured after 1 hr relative to control; format: cell-based; in short: as §1
[3] = biological target: T1, 17-beta-hydroxysteroid dehydrogenase type 3 (Homo sapiens); experiment: Inhibition of 17beta-HSD3 (unknown origin) expressed in human LNCAP cells assessed as reduction in [14C]-testosterone formation from [14C]-4-androstene-3,17-dione at 1 uM measured after 1 hr relative to control; format: cell-based; in short: as §1
LAPC4 [4] = experiment: Androgenic activity in human LAPC4 cells expressing androgen receptor assessed as effect on cell proliferation at 0.5 uM supplemented with fresh medium containing compounds every 3 days for 7 days by MTS assay (reference value: 100%); format: ADME, cell-based; conditions: lapc4, 168 h
In short: (§2)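 Androgen-dependent LAPC-4 cells were seeded at 5,000 per well in IMDM with 5% dextran-coated charcoal-treated FBS and pre-incubated 24 h at 37 °C, 5% CO2. Compounds were added from DMSO stock at 0.1, 0.5 and 1.0 µM, with 0.05% DMSO in controls. Incubation lasted 7 days, with a medium change at day 3. Growth was read by MTS (4 h, 490 nm) as % of untreated control (100%), in triplicate.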

[5] = Stability of the compound in human liver S9 fraction at 10 uM measured after 1 hr by NADPH by HPLC-MS analysis; format: ADME, subcellular; conditions: s9, 1 h
In short: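 Substrate (10 µM) was incubated 1 h at 37 °C with 40 µg human liver S9 fraction in 50 mM Tris with 10 mM MgCl2, with or without 10 mM NADPH. The reaction was stopped with MeOH. Remaining parent was measured by HPLC-MS (UV 190 nm) as the AUC ratio with/without NADPH ×100. Values are the mean ± SD of four independent experiments.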

[6] = biological target: T2, 17-beta-hydroxysteroid dehydrogenase type 3 (Homo sapiens, UniProt P37058); experiment: Inhibition of 17beta-HSD3 (unknown origin) expressed in human LNCAP cells assessed as reduction in [14C]-testosterone formation from [14C]-4-androstene-3,17-dione measured after 1 hr; format: cell-based
T2 sequence (P37058 whole entry): T1 sequence (whole entry)
In short: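 Transfected LNCaP[17β-HSD3] cells were incubated 1 h with 15 nM [14C]-4-androstenedione and inhibitor at seven concentrations (0.001–5.0 µM; 0.05% DMSO). [14C]-T formation was measured by TLC and radioimaging. IC50 was obtained by curve fitting, averaging two independent experiments in triplicate.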

LAPC4 [7] = experiment: Androgenic activity in human LAPC4 cells expressing androgen receptor assessed as effect on cell proliferation at 1 uM supplemented with fresh medium containing compounds every 3 days for 7 days by MTS assay (reference value: 100%); format: ADME, cell-based; conditions: lapc4, 168 h; in short: as §2
LAPC4 [8] = experiment: Androgenic activity in human LAPC4 cells expressing androgen receptor assessed as effect on cell proliferation at 0.1 uM supplemented with fresh medium containing compounds every 3 days for 7 days by MTS assay (reference value: 100%); format: ADME, cell-based; conditions: lapc4, 168 h; in short: as §2
[9] = Plasma concentration in mouse at 25 mg/kg, sc administered as single dose measured after 3 hrs by LC-MS/MS analysis; format: ADME, organism-based
In short: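 Female mice were fasted 8 h, then given a single 25 mg/kg subcutaneous dose in 0.1 mL of 0.4% aqueous methylcellulose with 8% DMSO. At 3 h, blood was taken by cardiac puncture into K-EDTA tubes (3 mice per group). Plasma was extracted and analysed by LC-MS/MS against a plasma calibration curve.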

PC-3 [10] = experiment: Antiproliferative activity against AR-deficient human PC3 cells assessed as reduction in cell proliferation at 0.1 uM measured after 3 days by MTS assay relative to control; format: functional; set-up: scale not given: the % may be the effect or the level left
In short: (§3)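 Androgen-independent PC-3 cells were plated at 3,000 per well in triplicate in RPMI-1640 with 10% FBS. Compounds were added at 0.1, 0.5 and 1.0 µM from DMSO stock, with 0.05% DMSO in controls, and incubated 3 days. Growth was read by MTS (4 h, 490 nm) and expressed as % of non-treated control (100%).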

LAPC4 [11] = experiment: Antiproliferative activity against human LAPC4 cells expressing androgen receptor assessed as inhibition of cell proliferation at 0.1 uM supplemented with fresh medium containing compounds every 3 days for 7 days by MTS assay relative to control; format: functional; in short: as §2
LAPC4 [12] = experiment: Antiproliferative activity against human LAPC4 cells expressing androgen receptor assessed as inhibition of cell proliferation at 0.5 uM supplemented with fresh medium containing compounds every 3 days for 7 days by MTS assay relative to control; format: functional; in short: as §2
PC-3 [13] = experiment: Antiproliferative activity against AR-deficient human PC3 cells assessed as reduction in cell proliferation at 1 uM measured after 3 days by MTS assay relative to control; format: functional; set-up: scale not given: the % may be the effect or the level left; in short: as §3
LAPC4 [14] = experiment: Antiproliferative activity against human LAPC4 cells expressing androgen receptor assessed as inhibition of cell proliferation at 1 uM supplemented with fresh medium containing compounds every 3 days for 7 days by MTS assay relative to control; format: functional; in short: as §2
PC-3 [15] = experiment: Antiproliferative activity against AR-deficient human PC3 cells assessed as reduction in cell proliferation at 0.5 uM measured after 3 days by MTS assay relative to control; format: functional; set-up: scale not given: the % may be the effect or the level left; in short: as §3
LAPC4 [16] = experiment: Antiproliferative activity against human LAPC4 cells expressing androgen receptor assessed as inhibition of cell proliferation supplemented with fresh medium containing compounds every 3 days for 7 days by MTS assay; format: functional, cell-based; in short: as §2

inhibition [1] [%]	inhibition [2] [%]	inhibition [3] [%]	Stability [5]	IC50 [6] [µM]	concentration at 3 h [9] [ng/mL]	SMILES	Activity (LAPC4 [4]) [%]	Activity (LAPC4 [7]) [%]	Activity (LAPC4 [8]) [%]	Activity (PC-3 [10]) [%]	inhibition (INH) (LAPC4 [11]) [%]	inhibition (INH) (LAPC4 [12]) [%]	Activity (PC-3 [13]) [%]	inhibition (INH) (LAPC4 [14]) [%]	Activity (PC-3 [15]) [%]	inhibition (LAPC4 [16])
22	75	90	Stable	0.2		CC1CN(S(=O)(=O)c2ccccc2C(F)(F)F)C(C)CN1C[C@@]1(O)CC[C@@]2(C)[C@@H](CC[C@@H]3[C@@H]2CC[C@]2(C)C(=O)[C@H](F)C[C@@H]32)C1 (some centres not stated)	134.2	126.6	147.7							
40	80	90	Stable	0.22	94.7	CC1CN(S(=O)(=O)c2ccccc2C(F)(F)F)C(C)CN1C[C@@]1(O)CC[C@@]2(C)[C@@H](CC[C@@H]3[C@@H]2CC[C@]2(C)/C(=N/O)CC[C@@H]32)C1 (some centres not stated)				10	-8	41	4	56	6	Dose-dependent effect
5	10	20				CC1CN(S(=O)(=O)c2ccccc2C(F)(F)F)C(C)CN1C[C@@]1(O)CC[C@@]2(C)[C@@H](CC[C@@H]3[C@@H]2CC[C@@]2(C)[C@H]3CC[C@@]23CO3)C1 (some centres not stated)	61.2	49.3	92.6							
30	80	90		0.25		CC1CN(S(=O)(=O)c2ccccc2C(F)(F)F)C(C)CN1CC(F)c1ccc2c(c1)CC[C@@H]1[C@@H]2CC[C@]2(C)C(=O)CC[C@@H]12 (mixture of isomers)										
				0.14		CC1CN(S(=O)(=O)c2ccccc2C(F)(F)F)C(C)CN1CC(O)c1ccc2c(c1)CC[C@@H]1[C@@H]2CC[C@]2(C)C(=O)CC[C@@H]12 (single isomer, unassigned; diastereomer A) [listing 1 of 2 here]	94.9	81.9	115							
84	98	100				CC1CN(S(=O)(=O)c2ccccc2C(F)(F)F)C(C)CN1CC(O)c1ccc2c(c1)CC[C@@H]1[C@@H]2CC[C@]2(C)C(=O)CC[C@@H]12 (single isomer, unassigned; diastereomer B)										Dose-dependent effect
50	95	98				CC1CN(S(=O)(=O)c2ccccc2C(F)(F)F)C(C)CN1CC(O)c1ccc2c(c1)CC[C@@H]1[C@@H]2CC[C@]2(C)C(=O)CC[C@@H]12 (single isomer, unassigned; diastereomer A) [listing 2 of 2 here]										
20	48	55				CC1CN(S(=O)(=O)c2ccccc2C(F)(F)F)C(C)CN1C[C@@]1(O)CC[C@@]2(C)[C@@H](CC[C@@H]3[C@@H]2CC[C@]2(C)[C@@H](O)[C@H](O)C[C@@H]32)C1 (some centres not stated)	54.1	43.8	90.8							
5	30	40				C#C[C@]1(O)CC[C@H]2[C@@H]3CC[C@H]4C[C@@](O)(CN5CC(C)N(S(=O)(=O)c6ccccc6C(F)(F)F)CC5C)CC[C@]4(C)[C@H]3CC[C@@]21C (some centres not stated)	95.8	81.2	130.9							
12	58	70				CC1CN(S(=O)(=O)c2ccccc2C(F)(F)F)C(C)CN1C[C@@]1(O)CC[C@@]2(C)[C@@H](CC[C@@H]3[C@@H]2CC[C@]2(C)[C@@H](O)[C@H](F)C[C@@H]32)C1 (some centres not stated)	149.7	142.4	153.6							
10	30	42	Stable	2.6		CC(=O)[C@H]1CC[C@H]2[C@@H]3CC[C@H]4C[C@@](O)(CN5CC(C)N(S(=O)(=O)c6ccccc6C(F)(F)F)CC5C)CC[C@]4(C)[C@H]3CC[C@]12C (some centres not stated)	26.4	27.1	45.9							
0	60	80				CC1CN(S(=O)(=O)c2ccccc2C(F)(F)F)C(C)CN1C[C@@]1(O)CC[C@@]2(C)[C@@H](CC[C@@H]3[C@@H]2CC[C@]2(C)C(=O)[C@H](O)C[C@@H]32)C1 (some centres not stated)	83.1	69.3	114							
38	78	94		0.19		CC1CN(S(=O)(=O)c2ccccc2C(F)(F)F)C(C)CN1C[C@@]1(O)CC[C@@]2(C)[C@@H](CC[C@@H]3[C@@H]2CC[C@]2(C)[C@@H](O)CC[C@@H]32)C1 (some centres not stated)	88.1	31.3	116.4							
20	82	94	Unstable	0.22		CC1CN(S(=O)(=O)c2ccccc2C(F)(F)F)C(C)CN1C[C@@]1(O)CC[C@H]2[C@@H](CC[C@@H]3[C@@H]2CC[C@]2(C)C(=O)CC[C@@H]32)C1 (some centres not stated)	66.3	63.1	92.8							
10	18	30				CO[C@H]1CC[C@H]2[C@@H]3CC[C@H]4C[C@@](O)(CN5CC(C)N(S(=O)(=O)c6ccccc6C(F)(F)F)CC5C)CC[C@]4(C)[C@H]3CC[C@]12C (some centres not stated)										
